For series [1], the system named is J774.A1. Put plainly: Inhibition of pyroptosis in LPS-primed immortalized mouse […] cells followed by subsequent nigericin stimulation by imaging analysis. Format: functional, cell-based.
For series [2], the system named is J774.A1. Put plainly: Inhibition of pyroptosis in LPS-primed immortalized mouse […] cells assessed as reduction in nigericin-induced IL-beta secretion by imaging analysis. It counts as functional.
Series [3] is described as follows: Toxicity in zebrafish embryo. Set-up: species or system Danio rerio. As to conditions: in vivo. The procedure, abridged:
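Zebrafish embryos exposed to compound. EC100 is the concentration at which all treated embryos show early lethality, embryonic defects or developmental delay.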

Series [4] relates to BMDM. The series is described as follows: Inhibition of pyroptosis cell death in LPS-primed C57BL/6 mouse primary BMDM assessed as reduction in nigericin-induced IL-1beta secretion. It counts as functional, cell-based. In short, it runs like this:
(§1)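 Primary murine macrophages primed with LPS and stimulated with nigericin across a dose range. IL-1β release, LDH release and Alamar blue measured. Means ± SE, ≥3 experimental replicates.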

The target of series [5] is NACHT, LRR and PYD domains-containing protein 3 (Mus musculus) (UniProt Q8R4B8). The series is described as follows: Activation of NLRP3 inflammasome in LPS-primed mouse […] cells assessed as suppression of ATP-induced pyroptosis at 5 uM. Format: cell-based. As to conditions: J774.A1. The procedure, abridged: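 ATP used as a separate NLRP3 inflammasome activator in macrophages to induce pyroptosis.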
Sequence of NACHT, LRR and PYD domains-containing protein 3 (Mus musculus) (Q8R4B8 whole entry, the tested form may be a part): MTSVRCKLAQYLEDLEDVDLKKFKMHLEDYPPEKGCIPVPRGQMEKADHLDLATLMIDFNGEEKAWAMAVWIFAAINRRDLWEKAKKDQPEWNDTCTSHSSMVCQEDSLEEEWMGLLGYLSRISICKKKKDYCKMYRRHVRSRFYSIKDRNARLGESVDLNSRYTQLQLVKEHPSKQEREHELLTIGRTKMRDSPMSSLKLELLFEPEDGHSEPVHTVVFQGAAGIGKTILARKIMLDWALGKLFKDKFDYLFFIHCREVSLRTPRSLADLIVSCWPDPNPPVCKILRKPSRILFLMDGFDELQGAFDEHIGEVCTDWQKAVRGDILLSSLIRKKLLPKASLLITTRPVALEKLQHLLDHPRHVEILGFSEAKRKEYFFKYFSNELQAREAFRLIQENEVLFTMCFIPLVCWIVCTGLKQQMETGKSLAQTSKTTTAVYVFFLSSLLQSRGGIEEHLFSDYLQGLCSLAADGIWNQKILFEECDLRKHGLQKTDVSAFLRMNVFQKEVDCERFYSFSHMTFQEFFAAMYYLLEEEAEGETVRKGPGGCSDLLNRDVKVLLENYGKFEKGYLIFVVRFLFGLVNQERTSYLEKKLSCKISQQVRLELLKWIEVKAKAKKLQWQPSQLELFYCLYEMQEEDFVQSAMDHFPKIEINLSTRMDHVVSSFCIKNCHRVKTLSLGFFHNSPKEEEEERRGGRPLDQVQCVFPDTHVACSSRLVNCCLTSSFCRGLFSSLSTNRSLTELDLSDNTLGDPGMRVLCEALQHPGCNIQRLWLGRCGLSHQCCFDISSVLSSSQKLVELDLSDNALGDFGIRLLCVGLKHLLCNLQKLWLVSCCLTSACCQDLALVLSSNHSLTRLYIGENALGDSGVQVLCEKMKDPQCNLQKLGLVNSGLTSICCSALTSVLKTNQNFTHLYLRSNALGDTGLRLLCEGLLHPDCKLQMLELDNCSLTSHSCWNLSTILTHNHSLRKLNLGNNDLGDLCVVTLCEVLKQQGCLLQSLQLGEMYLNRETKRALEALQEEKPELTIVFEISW

Series [6] deals with T1, Gasdermin-D (Homo sapiens) (UniProt P57764).
T1 sequence (whole entry): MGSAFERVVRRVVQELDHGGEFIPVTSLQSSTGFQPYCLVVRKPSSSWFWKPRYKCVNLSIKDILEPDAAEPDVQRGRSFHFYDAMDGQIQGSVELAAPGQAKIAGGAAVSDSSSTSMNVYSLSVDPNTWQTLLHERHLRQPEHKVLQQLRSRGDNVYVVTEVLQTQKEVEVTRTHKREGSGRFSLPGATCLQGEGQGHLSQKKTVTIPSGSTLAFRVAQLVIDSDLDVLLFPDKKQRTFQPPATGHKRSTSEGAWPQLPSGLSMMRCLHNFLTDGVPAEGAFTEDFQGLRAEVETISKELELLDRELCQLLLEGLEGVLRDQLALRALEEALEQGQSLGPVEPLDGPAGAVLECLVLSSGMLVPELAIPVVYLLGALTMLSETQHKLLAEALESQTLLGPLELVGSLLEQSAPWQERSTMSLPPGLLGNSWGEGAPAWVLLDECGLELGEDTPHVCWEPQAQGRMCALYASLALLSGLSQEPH
The series is described as follows: Inhibition of N-terminal GSDMD p30 fragment-mediated pyroptotic-cell death in doxycyclin-treated human HEK293T cells assessed as cell death at 5 uM by LDH assay. It counts as cell-based. As to conditions: HEK-293T.

The next series deals with T2, Caspase-1 (Mus musculus) (UniProt P29452).
T2 sequence (whole entry): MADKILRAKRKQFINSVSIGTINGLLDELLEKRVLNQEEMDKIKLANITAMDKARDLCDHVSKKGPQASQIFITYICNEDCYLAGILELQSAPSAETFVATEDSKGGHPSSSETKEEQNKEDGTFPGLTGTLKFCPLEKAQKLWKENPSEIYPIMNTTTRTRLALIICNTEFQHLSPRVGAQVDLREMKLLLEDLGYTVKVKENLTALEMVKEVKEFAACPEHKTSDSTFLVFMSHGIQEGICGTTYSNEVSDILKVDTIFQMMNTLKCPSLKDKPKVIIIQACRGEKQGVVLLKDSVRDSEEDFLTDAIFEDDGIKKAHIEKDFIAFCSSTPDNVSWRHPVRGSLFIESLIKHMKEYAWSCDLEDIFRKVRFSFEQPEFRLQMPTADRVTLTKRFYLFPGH
The series is described as follows: Inhibition of caspase-1 activity in LPS-primed immortalized mouse […] cells assessed as reduction in nigericin-induced Ac-YVAD-pNA cleavage using Ac-YVAD-pNA as substrate at 5 uM by FAM-FLICA reagent based confocal microscopy. Format: cell-based. To be noted: J774.A1. In short, it runs like this: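 Nigericin-treated macrophages. Active caspase-1 was detected two ways: in J774A.1 cells stained with the FAM-FLICA probe plus Hoechst, imaged by confocal microscopy and FLICA intensity quantified in ≥20 cells per group; and with the Ac-YVAD-pNA substrate. Mean ± SEM, n ≥ 3.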

The next series has as its target T3, Caspase-8 (Mus musculus) (UniProt O89110).
T3 sequence (whole entry): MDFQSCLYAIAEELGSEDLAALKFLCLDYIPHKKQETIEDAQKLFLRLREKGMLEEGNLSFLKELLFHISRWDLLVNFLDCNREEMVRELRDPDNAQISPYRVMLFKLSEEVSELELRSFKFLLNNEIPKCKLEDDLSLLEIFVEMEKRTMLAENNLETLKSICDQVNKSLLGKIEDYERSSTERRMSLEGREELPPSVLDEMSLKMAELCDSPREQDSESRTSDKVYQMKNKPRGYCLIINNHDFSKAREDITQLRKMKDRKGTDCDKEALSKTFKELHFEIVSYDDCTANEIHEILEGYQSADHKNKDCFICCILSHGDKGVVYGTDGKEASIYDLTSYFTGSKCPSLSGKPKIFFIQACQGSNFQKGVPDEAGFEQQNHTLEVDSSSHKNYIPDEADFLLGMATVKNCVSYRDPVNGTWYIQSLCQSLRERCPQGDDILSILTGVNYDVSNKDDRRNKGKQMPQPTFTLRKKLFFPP
The series is described as follows: Inhibition of caspase-8 activity in LPS-primed immortalized mouse […] cells assessed as reduction in nigericin-induced caspase-8 cleavage at 5 uM by Western blot analysis. It counts as cell-based. As to conditions: J774.A1. The procedure, abridged: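 Western blot of full-length and cleaved caspase-1 and caspase-8 in J774A.1 cells after nigericin, with tubulin as loading control. Bands quantified as bar graphs.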
On the technique in general: Immunoblotting shows a protein as a band on a membrane.

For series [7], the system named is BMDM. The series is described as follows: Induction of ROS generation in LPS-primed C57BL/6 mouse primary BMDM assessed as increase in nigericin-induced ROS level at 5 uM by DCFH-DA probe based FACS analysis. Format: functional, cell-based. The procedure, abridged: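 Nigericin-stimulated macrophages loaded with DCFH-DA; ROS read as a shift in fluorescence by flow cytometry.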
On the technique in general: Flow cytometry measures light scatter and fluorescence of single cells or particles in a stream.

Series [8] concerns J774.A1. Put plainly: Inhibition of pyroptosis in LPS-primed immortalized mouse […] cells assessed as reduction in poly (dA:dT) induced […] secretion by ELISA. Format: functional, cell-based. In short, it runs like this:
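J774A.1 cells stimulated with flagellin or poly(dA:dT). IL-1β release measured by ELISA. Mean ± SEM, n ≥ 3 independent experiments.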
For orientation: An ELISA detects its analyte on a solid surface through an enzyme-linked reagent.

For series [9], the system named is Mus musculus. The series is described as follows: Antiinflammatory activity against LPS-induced sepsis C57BL/6J mouse model assessed as reduction in alveolar epithelial architecture damage at 20 mg/kg, iv administered as single dose for 1 hr prior to LPS challenge and measured after 48 hrs by hematoxylin-eosin staining based inverted microscopy analysis. Format: functional, organism-based.

For series [10], the system named is Mus musculus. Put plainly: Antiinflammatory activity against LPS-induced sepsis C57BL/6J mouse model assessed as reduction in serum IL-1beta level at 20 mg/kg, iv administered as single dose for 1 hr prior to LPS challenge and measured after 24 hrs of compound treatment by ELISA. Format: functional, organism-based.
The subject of series [11] is BMDM. The series is described as follows: Inhibition of pyroptosis in LPS-primed C57BL/6 mouse primary BMDM assessed as reduction in nigericin-induced cell death by LDH assay. It counts as functional, cell-based. The procedure, abridged: as §1
In series [12] the test system is Mus musculus. The series is described as follows: Antiinflammatory activity against LPS-induced sepsis C57BL/6J mouse model assessed as increase in median survival time at 20 mg/kg, iv administered as single dose for 30 min prior to LPS challenge.

Calls of active or inactive are those of the source. The calls are words filed in the database; no cut-off is given here.

In the case of `CCOC(CN1C(=O)C(NC(=O)Nc2ccc(C)cc2)(C(F)(F)C(=O)Nc2ccc(C)cc2)c2ccccc21)OCC` (centres undefined), in the series on J774.A1 [1], the midpoint of the response, the EC50, lay at 5.5 µM. The Activity in the series with J774.A1 [2] is 92.13 pg/mL. For the same molecule, in [3], the EC100 was greater than 50 µM. Besides, the inhibition result in the series with BMDM [4] and in the series on BMDM [11] was “Dose-dependent effect” each time. Further, the outcome (in [5]; in the series on BMDM [7]; with Mus musculus [9]; with Mus musculus [10]) was Active. For the same molecule, the inhibition result (in series [6]; at Caspase-8 (Mus musculus)) was “inactive” throughout. Also, the inhibition result on Caspase-1 (Mus musculus) and in the series on J774.A1 [8] was “Active” throughout. Further, the MST in the series on Mus musculus [12] worked out at 8 h.
